From ChEMBL document CHEMBL4513216, “Probing the Open Global Health Chemical Diversity Library for Multistage-Active Starting Points for Next-Generation Antimalarials” (ACS Infect Dis, 2020)

Experiment: Toxicity liver stage against HepG2, at 10uM
Type: cell-based
Design: test concentration 10 uM, cell line HepG2-A16-CD81EGFP
Conditions: human, HepG2-A16-CD81EGFP cells; read-out: INHIBITION
Procedure, shortened: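 Uninfected HepG2-A16-CD81EGFP cells, 3 × 10^3 per well, 1536-well, plated on prespotted compound at 10 μM final, parasite-free screening media added to match infected plates; puromycin 10 μM positive, DMSO 0.5% negative; run in parallel with 48 h PbLuc assay at 37 °C, 5% CO2; viability by CellTiter-Glo luminescence, normalized to controls.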

Structure (SMILES)	cytotoxicity at 10 µM [%]
CO[C@H]1COCCN(Cc2c[nH]c3ccccc23)C1	4.65
O=C(NCCOCCO)c1cccnc1Oc1ccc(Cl)cc1	1.38
CCC(=O)NCC(Cc1cccc(F)c1)n1cccc1 (configuration not stated)	-0.765
CCCS(=O)(=O)N1CCC2(CCCC(=O)N2C)CC1	3.29
CN(Cc1ccco1)C1CCC12CCN(C(=O)c1ccncc1)CC2 (configuration not stated)	2.82
CC(=O)N1CCC2(CCN(S(=O)(=O)c3ccccc3)CC2)C1	-2.83
Cc1nc(COCC2CNCc3nccn3C2)cs1 (configuration not stated)	1.79
CN1CC[C@]2(CN(C(=O)[C@H]3CCCO3)C[C@H]2c2ccccc2)C1=O	8.49
CN1C[C@@H]2COC[C@]2(C(=O)NCc2cccs2)C1	9.22
O=C(c1ccc[nH]1)N1Cc2nccn2CC(COc2cccnc2)C1 (configuration not stated)	18.1
O=C(c1cccc(F)c1)N1CCc2ncc(Cn3cccn3)n2CC1	2.05
COc1ccc(C2SCC(=O)Nc3ccsc32)cc1OC (configuration not stated)	-0.898
CCOC(=O)N1CCN(c2nc(N3CCCC3)c3ccccc3n2)CC1	-5.31
Cc1cc(SCC(N)=O)nc(-c2cccc(F)c2)n1	-1.9
CCn1cc(C(=O)NCc2ccc3c(c2)OCO3)c(C)n1	9.9
Cc1ccc(Cn2nc(C)c3c(C(=O)O)c(Cl)c(C)nc32)cc1	5.53
Cc1nn(C)c2c(=O)n(C(C)C)c(NCC3CCCO3)nc12 (configuration not stated)	13.9
COCC(=O)NCc1cnc(C)nc1-c1cn(C)c2ccc(OC)cc12	11.9
COCCNc1ncc(-c2cccc(OC)c2)c(-c2nccn2C)n1	7.49
CNc1cnc(CC2COCCN(Cc3cccc(C)n3)C2)cn1 (configuration not stated)	8
Cc1oc2c(c1C(=O)N1CC[C@H](O)[C@]3(CCCO3)C1)CCCC2	2.75
COc1ccc(C(=O)N2CCOCC2c2[nH]ncc2C)cc1F (configuration not stated)	2.21
Cc1cccc2nc(C(=O)N3CCCC[C@]4(C)NC(=O)CCC[C@H]34)cn12	-1.85

Structure (SMILES)	cytotoxicity at 10 µM [%]
O=C(NCCO)C1CN(c2cncnc2)CCO1 (configuration not stated)	-29.9
COc1cccc(CC(=O)N2CCCC2c2nc(C)c(F)c(O)n2)c1 (configuration not stated)	-21.6
O=C(c1ccccn1)N1CCCC(c2ncncc2-c2ccncc2)C1 (configuration not stated)	-0.0141
Cn1ccc2ccnc(CC3CN(C(=O)c4cscn4)C3)c21	-28.6
Cc1ccnc(C2CCCN2C(=O)c2cnccn2)n1 (configuration not stated)	-14.1
O=C(c1cc[nH]n1)N1CCc2c(nc(N3CCCCC3)[nH]c2=O)C1	15.5
CN1CCCC(c2cccc(CCC(=O)NCc3ccccn3)n2)C1 (configuration not stated)	-14
CC(C)N1CCC(Cc2cc(-c3cc(F)ccc3C(=O)O)ncn2)C1 (configuration not stated)	7.49
CNc1cc(CNC(=O)c2ccncc2)nc(-c2ccncc2)n1	-7.16
CCC(CO)NC(=O)Nc1cc(F)ccc1SCC(F)F (configuration not stated)	12.6
CCn1nnnc1-c1cccc(NC(=O)CCOC(C)C)c1	-9.8
CCn1cc(CNCC(c2ccc(Cl)cc2)n2cccn2)cn1 (configuration not stated)	6.67
CC1(C)COCCN1C(=O)CCc1nc(-c2ccncc2)no1	-6.61
COC(=O)C1(NCc2nc(C)c(C)o2)CCC(C)CC1 (configuration not stated)	-5.54
CN1CCC(N(Cc2ccccc2)C(=O)c2ccn3ccnc3c2)CC1	5.63
CC1COc2ccccc2N1C(=O)CCc1cscn1 (configuration not stated)	1.88
CN(Cc1cc2ccccc2o1)S(C)(=O)=O	1.66
Cc1cc(C(=O)NC2CCN(c3nnc(C)c(C)c3C#N)CC2)no1	-2.12
CCOc1cccc2c1OCC(C(=O)NC(C)Cn1cccn1)=C2 (configuration not stated)	-1.18
CC1CN(C(=O)C2(c3cccc(F)c3)CCOCC2)CCO1 (configuration not stated)	4.89
CCn1cnnc1CNC(=O)N1CCOC(c2ccc(F)cc2)C1 (configuration not stated)	5.53
COc1ccc2c(c1)CCCN2C(=O)CN1CCOC(CN(C)C)C1 (configuration not stated)	-2.93
O=C(NCc1ccc(N2CC=CC2)cc1)Nc1nnc(C2CC2)s1	7.25

Structure (SMILES)	cytotoxicity at 10 µM [%]
O=C(NCc1ccccn1)NCC(c1ccco1)N1CCCC1 (configuration not stated)	-2.56
COC(=O)NCC(=O)NCC(C)(C)c1cccc(C(F)(F)F)c1	-3.36
Cc1ccc(OCC(=O)NCC(F)(F)F)nc1	0.84
CCCN(CC(F)F)C(=O)CCc1c(C)nc2cc(O)nn2c1C	-147
CCc1nccn1C1CCCN(C(=O)c2cc(C3CC3)on2)C1 (configuration not stated)	-6.96
O=C(CNC(=O)Nc1c(F)cc(F)cc1-c1ccccc1)NC1CC1	-13.5
N#Cc1nccnc1NC1CCN(c2ccccc2Br)C1 (configuration not stated)	3.92
CC(C)c1nnc2n1CC(CNCc1nnc(C(C)(C)C)o1)CC2 (configuration not stated)	-21.6
Cc1nc2ccccc2n(Cc2nnnn2C2CC2)c1=O	-10.3
CCN(C(=O)NCc1ncc(C)c(OC)c1C)C(C)c1cccnc1 (configuration not stated)	1.84
Cc1cc(S(=O)(=O)Nc2onc(C)c2C)c(C)s1	-4.96
C1CCN(CCOC2CCNCC2)CC1	6.88
O=C(NCCC(=O)N1CCCC1)c1cccnc1	11
CCC(C)(C)NC(=O)CSCc1ccc(S(=O)(=O)N(C)C)o1	5.94
Cc1ccc2c(c1)OCCCC2NCc1nccn1Cc1ccccc1 (configuration not stated)	-9.4
COc1ccc(C(NCc2cccc(O)c2)C2CC2)cc1 (configuration not stated)	4.99
CC(=O)N1CCCN(C(=O)NCCCNS(C)(=O)=O)CC1	-10.3
Cc1noc(COCC(=O)Nc2ncccc2Br)n1	2.13
Cc1ccc(CCC(=O)N(C)CCN2CCOCC2)c(C)c1	-4.51
Cc1ccc(CC2CCCN2CC(=O)NCc2cccnc2)cc1 (configuration not stated)	-3.83
CS(=O)(=O)N1CCC2(CC1)CC(CC(=O)NCC1CC1)c1ccccc12 (configuration not stated)	7.65
CNc1ncc(-c2ccc(NC(=O)[C@@H]3CCCCN3)cc2)cn1	-7.66
CN1CCN(CC2CC2)C(=O)c2cnc(N3CCC(CO)CC3)nc21	-3.14

Structure (SMILES)	cytotoxicity at 10 µM [%]
Cc1nc(O)cc(CCNC(=O)CN2CCCCCC2)n1	0.458
Cc1cnc(C)c(N2CCC(C(=O)O)(n3ccc(C(C)(C)C)n3)CC2)n1	20.4
CCCc1cc(C(=O)N(CC)Cc2ccncc2)[nH]n1	-6.52
CN(Cc1nc(C2CC2)no1)C(=O)CN1CC(c2ccccc2)CC1=O (configuration not stated)	2.11
CSc1ccccc1-n1ccnc1-c1cn(C2CCNCC2)nn1	-0.67
COCc1ncn(Cc2nc(-c3ccc(OC)c(OC)c3)oc2C)n1	-4.77
Cc1cccc(C(C(=O)NCc2cc(C)[nH]n2)N(C)C)c1 (configuration not stated)	-3.07
O=C(O)c1cc(N2C[C@H](NC(=O)C3CCOCC3)[C@@H](C3CC3)C2)ccn1	-4.23
COc1ccc2c(c1)CC(C(=O)N(C)Cc1noc3c1CCCC3)CO2 (configuration not stated)	-0.551
Cc1nc[nH]c1C(=O)N1CCCC2(CN(C)C(=O)O2)C1 (configuration not stated)	1.2
COC(=O)Nc1ccc(CNc2cncc(-n3cccn3)n2)cc1	-5.78
CCc1c(C(=O)N2CCNC(=O)C2)cnn1C(C)(C)C	-20.3
CCN1CCOC(CNCc2ccc(OCc3ccccn3)cc2)C1 (configuration not stated)	-7.83
CC(O)CNCc1c(C(C)C)nn(C)c1N1CCOCC1 (configuration not stated)	-3.48
O=C(NCC1CCOC1)Nc1ccc(Oc2ccc(F)cc2)nc1 (configuration not stated)	-13.7
CC(Nc1cccc(CN2CCOC2=O)c1)C(=O)NC(=O)NC(C)(C)C (configuration not stated)	-10.9
Cc1nc(C)n(CC2CCCCN2CCc2ccncc2)n1 (configuration not stated)	-6.3
O=C(CCc1ccc(-c2ccccc2)[nH]1)N1CCCC(n2ccnc2)C1 (configuration not stated)	-15.7
CC(C)(C)c1cc(NC(=O)CN2CCC(N3CCNC3=O)CC2)on1	-2.05
Cc1cnn(CC2CCCN2C(=O)c2ccc(Cl)cc2F)c1 (configuration not stated)	-19
CCn1ccnc1CN1CCCN(C(=O)Cc2ccc(C)cc2)CC1	-7.29
CCN(Cc1cccc(F)c1)Cc1nc2c(cnn2C)c(=O)[nH]1	3.71
CC(=O)N(Cc1ncc(C)o1)C1CCN(Cc2ccon2)C1 (configuration not stated)	-9.03

Structure (SMILES)	cytotoxicity at 10 µM [%]
CCn1cnnc1C1CCN(C(=O)c2ccccc2OC)CC1	-8.62
Cn1ccnc1CN1CCCN(C(=O)c2ccc3c(c2)COC3)CC1	-10.9
Cn1cc(C(=O)NC2CCN(Cc3ccn(C)c(=O)c3)CC2)cn1	-16.7
CNc1nc(CNC(=O)Nc2cccc(F)c2C)cs1	-5.43
Cc1cccc(-c2nc(CN3CCc4cnc(C)nc4C3)no2)c1	-8.42
O=C1CC2(CCCNC2)C(=O)N1Cc1ccc(Cl)cc1 (configuration not stated)	-1.57
Cc1ccoc1C(=O)N1Cc2c(CN3CCCCC3)nn(C)c2C1	-1.16
CC(C)C(=O)N1CC[C@H]2N(C)CC[C@@]2(C(=O)N2CCCC2)CC1	5.5
CC(=O)N1CC[C@H]2OCC[C@@]2(C(=O)NCCc2ccccn2)C1	6
C[C@H]1CN(CC2CCOCC2)C[C@@]12CCN(Cc1cccnc1)C2=O	1.73
c1cncc(N2CCCC3(CCN(CC4CCCO4)CC3)C2)c1 (configuration not stated)	5.15
c1cnc2c(c1)CN(C1CCOC1)CCN2CC1CC1 (configuration not stated)	4.92
c1ccc(CN2CCc3c(COCc4ccncc4)cncc3C2)nc1	6.53
CN(C)C[C@]12COC[C@H]1CN(Cc1ccc3ccccc3n1)C2	6.77
O=C1[C@@H]2CN(C3CCOCC3)C[C@H]2CCN1CC1CC1	4.17
O=C1[C@H]2CN(Cc3ccc(F)cc3)C[C@H]2CN1CCN1CCCC1	-13.2
Cn1nc(Cn2ccnc2)c2c1CN(c1ncccn1)C2	5.3
Cc1ccc2c(n1)N(C)CCN(Cc1ccco1)C2	-4.97
COc1cccc(-n2cc3[nH]c(=O)[nH]n3c2=O)c1	-6.47
CC(C)(C)CC(=O)N1C[C@@H]2C[C@@H]1CN2	6.59
